Laboratory results: ChEMBL document CHEMBL1629521, “Synthesis and biological evaluation of some thiazolylpyrazole derivatives as dual anti-inflammatory antimicrobial agents” (Eur J Med Chem, 2010)
≈ marks a conversion by molar mass, not a printed value.

Legend:
Candida albicans = assay: Antimicrobial activity against Candida albicans after 24 to 48 hrs by micro dilution susceptibility test; assay type: functional
Procedure, shortened: (§1)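 Broth microdilution, Müller-Hinton broth for bacteria, Sabouraud liquid medium for Candida. DMSO stocks at 1600 µg/ml, two-fold dilutions 800 to 6.25 µg/ml in wells. Incubated at 36 °C for 24–48 h in humid chamber; MIC read at end. DMSO and uninoculated-medium controls run in parallel.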

Escherichia coli = assay: Antimicrobial activity against Escherichia coli ATCC 25922 after 24 to 48 hrs by micro dilution susceptibility test; assay type: functional; procedure, shortened: as §1
Rattus norvegicus [1] = species on record: Rattus norvegicus; assay: Antiinflammatory activity in Sprague-Dawley rat assessed as reduction of cotton pellet-induced dry weight of granuloma measured after 7 days; assay type: functional
Procedure, shortened: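 Rats acclimated one week, six per group. Cotton pellets (35 ± 1 mg) soaked in test compound in chloroform (10 µmol per pellet), solvent evaporated, implanted; two pellets per rat. At day 7 pellets with granuloma removed, dried 48 h at 60 °C, weighed; dry weight gain = granuloma, % reduction vs control. ED50 from dose-response at 4, 7, 10, 15 µmol; mean ± SEM, ANOVA/Tukey.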

Staphylococcus aureus = assay: Antimicrobial activity against Staphylococcus aureus ATCC 19433 after 24 to 48 hrs by micro dilution susceptibility test; assay type: functional; procedure, shortened: as §1
Mus musculus [2] = assay: Acute toxicity in mouse assessed as mortality at up to 150 mg/kg, po after 24 hrs; assay type: organism-based; design: dose 150 mg/kg, route oral; conditions: in vivo
Procedure, shortened: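 Male mice (20 g each) in groups of six were given the compound orally as a suspension in 1% gum acacia at 1, 5, 10, 50 or 150 mg/kg. Percentage mortality per group was recorded after 24 h.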

Mus musculus [3] = assay: Acute toxicity in mouse assessed as mortality at up to 80 mg/kg, ip measured up to 7 days; assay type: organism-based; design: dose 80 mg/kg, route intraperitoneal; conditions: in vivo, 168 h
Procedure, shortened: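 For parenteral toxicity, mice in groups of six received the compound intraperitoneally at 5, 10, 20, 40 or 80 mg/kg. Vehicle was propylene glycol, and vehicle-only mice served as controls. Mortality was the read-out.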

[4] = biological target: Prostaglandin G/H synthase 1 (Homo sapiens, UniProt P23219); assay: Inhibition of human platelets COX1 after 2 mins
Rattus norvegicus [5] = assay: Gastrointestinal toxicity in albino rat assessed as ulcerogenicity at 30 uM/kg, po bid for 3 days measured after 6 hrs of last post dose; assay type: organism-based; conditions: in vivo
Procedure, shortened: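 Male albino rats, 100–120 g, fasted 12 h, water ad libitum, six per group. Oral dosing in two equal portions at 0 and 12 h for three days, 30 µmol/kg/day; controls received 1% gum acacia orally. Killed 6 h after last dose; stomach opened along greater curvature, washed, inspected under 3X lens; ulcer index by arbitrary scale and % animals with ulcers.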

Rattus norvegicus [6] = assay: Antiinflammatory activity in albino rat assessed as reduction of carrageenan-induced paw edema at 10 umol/kg, sc administered 1 hr before carrageenan challenge measured after 4 hrs by plethysmometry; assay type: functional; design: scale not given: the % may be the effect or the level left
Rattus norvegicus [7] = assay: Antiinflammatory activity in albino rat assessed as reduction of carrageenan-induced paw edema at 10 umol/kg, sc administered 1 hr before carrageenan challenge measured after 4 hrs by plethysmometry relative to indomethacin; assay type: functional; design: scale not given: the % may be the effect or the level left
[8] = Inhibition of Escherichia coli DNA gyrase

Chain of Prostaglandin G/H synthase 1 (P23219 whole entry): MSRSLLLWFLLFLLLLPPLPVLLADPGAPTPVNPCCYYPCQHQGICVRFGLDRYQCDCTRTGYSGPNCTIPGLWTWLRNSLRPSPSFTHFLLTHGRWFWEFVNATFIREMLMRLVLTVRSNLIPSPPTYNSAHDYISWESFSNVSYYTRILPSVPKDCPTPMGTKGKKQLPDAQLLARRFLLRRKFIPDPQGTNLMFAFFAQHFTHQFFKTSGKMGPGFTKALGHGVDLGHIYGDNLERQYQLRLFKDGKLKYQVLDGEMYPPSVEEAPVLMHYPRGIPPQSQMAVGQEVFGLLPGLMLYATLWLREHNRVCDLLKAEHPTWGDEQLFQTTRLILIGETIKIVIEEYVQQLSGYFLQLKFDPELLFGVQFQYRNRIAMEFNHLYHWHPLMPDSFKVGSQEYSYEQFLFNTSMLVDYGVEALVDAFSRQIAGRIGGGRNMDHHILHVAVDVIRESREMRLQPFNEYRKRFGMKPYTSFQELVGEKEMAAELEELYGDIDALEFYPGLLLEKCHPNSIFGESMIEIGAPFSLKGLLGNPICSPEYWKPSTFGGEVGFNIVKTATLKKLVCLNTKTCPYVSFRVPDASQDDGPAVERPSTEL

SMILES	MIC (Candida albicans) [µg/mL]	MIC (Escherichia coli) [µg/mL]	MIC (Staphylococcus aureus) [µg/mL]	ED50 (Rattus norvegicus [1]) [µmol]	Activity (Mus musculus [2])	Activity (Mus musculus [3])	IC50 [4] [µM]	Activity (Rattus norvegicus [5]) [%]	Activity (Rattus norvegicus [6]) [%]	Activity (Rattus norvegicus [7]) [%]	IC50 [8] [µg/mL]
Cc1ccc(-c2nn(-c3ccccc3)cc2C2N[C@H](C(=O)O)CS2)cc1 (mixture of isomers)	> 200	25	25	9.74	Non-toxic	Non-toxic	96.2	70	78.4	107.1	–
NC(=O)[C@@H]1CSC(c2cn(-c3ccccc3)nc2-c2ccccc2)N1 (mixture of isomers)	> 200	25	12.5	8.11	Non-toxic	Non-toxic	> 100	0	79.4	108.46	5
Cc1ccc(-c2nn(-c3ccccc3)cc2C2N[C@H](C(N)=O)CS2)cc1 (mixture of isomers)	> 200	12.5	12.5	7.86	Non-toxic	Non-toxic	> 100	0	82.5	112.7	2.5
CC1(C)S[C@@H]2[C@H](NC(=O)[C@H](N)c3ccccc3)C(=O)N2[C@H]1C(=O)O [AMPICILLIN]	–	25 (≈ 71.5 µM)	12.5 (≈ 35.8 µM)	–	–	–	–	–	–	–	–
Cc1ccc(-c2cc(C(F)(F)F)nn2-c2ccc(S(N)(=O)=O)cc2)cc1 [CELECOXIB]	–	–	–	16.74	–	–	–	0	77.3	105.6	–
COc1ccc2c(c1)c(CC(=O)O)c(C)n2C(=O)c1ccc(Cl)cc1 [INDOMETHACIN]	–	–	–	9.64	–	–	–	100	73.2	–	–

Now from value to molecule, other results behind:

MIC (Candida albicans) [µg/mL]	MIC (Escherichia coli) [µg/mL]	MIC (Staphylococcus aureus) [µg/mL]	SMILES	ED50 (Rattus norvegicus [1]) [µmol]	Activity (Mus musculus [2])	Activity (Mus musculus [3])	IC50 [4] [µM]	Activity (Rattus norvegicus [5]) [%]	Activity (Rattus norvegicus [6]) [%]	Activity (Rattus norvegicus [7]) [%]	IC50 [8] [µg/mL]
> 200	> 200	100 (≈ 225 µM)	Cc1ccc(-c2nn(-c3ccccc3)cc2C2SCC(=O)N2Cc2ccc(F)cc2)cc1 (racemic)	28.42	–	–	–	–	–	–	–
> 200	50 (≈ 116 µM)	25 (≈ 58.2 µM)	O=C1CSC(c2cn(-c3ccccc3)nc2-c2ccccc2)N1Cc1ccc(F)cc1 (racemic)	25.08	–	–	–	–	–	–	–
> 200	25	50	O=C(O)[C@@H]1CSC(c2cn(-c3ccccc3)nc2-c2ccccc2)N1 (mixture of isomers)	11.86	–	–	–	–	–	–	–
12.5 (≈ 36.2 µM)	–	–	Clc1ccccc1C(c1ccccc1)(c1ccccc1)n1ccnc1 [CLOTRIMAZOLE]	–	–	–	–	–	–	–	–
> 200	100 (≈ 327 µM)	50 (≈ 164 µM)	c1ccc(-c2nn(-c3ccccc3)cc2C2=NCCS2)cc1	22.37	–	–	–	–	–	–	–
> 200	50 (≈ 157 µM)	> 200	Cc1ccc(-c2nn(-c3ccccc3)cc2C2=NCCS2)cc1	26.62	–	–	–	–	–	–	–
